PMC9307089 (Journal of medicinal chemistry, 2021)
Read-outs that look alike come from different tables or passages of the source. Numbered stars: 1 amine (or outer) side, 2 acyl side, 3 side chain; on linkers, the order of the positions; unused ones are H or OH. Square brackets hold non-standard residues; d marks the D form. Peptide text beside a SMILES is read from it. X1 = N=C(N)NCCC[C@H](N[*:1])C(=O)c1nc2ccc(C(=O)[*:2])cc2s1

Experiments:
[1] = In vitro stability in mouse plasma; format: in vitro ADME
[2] = In vitro stability in human plasma; format: in vitro ADME
[3] = Mouse pharmacokinetics, IP dosing; settings: for duration of compound exposure (detectable compound) in plasma: monitored for 24 h
[4] = biological target: thrombin (Homo sapiens, UniProt P00734); assay: Chromogenic kinetic enzyme assay, thrombin; format: biochemical
[5] = Mouse plasma protein binding; format: in vitro ADME
[6] = biological target: T1, recombinant serine protease domain of HGFA (Homo sapiens, UniProt Q04756); assay: Fluorescent kinetic enzyme inhibition assay, HGFA; format: biochemical
T1 sequence (Q04756 408-646 limits assumed): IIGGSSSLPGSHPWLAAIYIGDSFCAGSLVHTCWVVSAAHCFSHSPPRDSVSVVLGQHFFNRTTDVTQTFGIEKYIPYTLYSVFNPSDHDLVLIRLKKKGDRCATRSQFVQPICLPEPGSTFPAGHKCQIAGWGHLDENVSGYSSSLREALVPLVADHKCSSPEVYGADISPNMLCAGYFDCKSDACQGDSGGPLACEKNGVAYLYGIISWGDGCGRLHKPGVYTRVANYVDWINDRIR

[7] = test system: EBC-1 lung cancer cells; settings: previous finding; cited from earlier work
[8] = test system: H596 lung cancer cells; assay: Pro-HGF-mediated growth of H596 cells in vitro; format: cell-based; settings: pro-HGF 50 ng/ml; JNJ 500 nM, nafamostat […], ZFH7116 10 μM
[9] = biological target: T2, matriptase (Homo sapiens, UniProt Q9Y5Y6); assay: Proteolytic processing of recombinant pro-HGF by matriptase; format: biochemical; settings: pro-HGF 10 ng, matriptase 1 nM, one hour
T2 sequence (Q9Y5Y6 1-855): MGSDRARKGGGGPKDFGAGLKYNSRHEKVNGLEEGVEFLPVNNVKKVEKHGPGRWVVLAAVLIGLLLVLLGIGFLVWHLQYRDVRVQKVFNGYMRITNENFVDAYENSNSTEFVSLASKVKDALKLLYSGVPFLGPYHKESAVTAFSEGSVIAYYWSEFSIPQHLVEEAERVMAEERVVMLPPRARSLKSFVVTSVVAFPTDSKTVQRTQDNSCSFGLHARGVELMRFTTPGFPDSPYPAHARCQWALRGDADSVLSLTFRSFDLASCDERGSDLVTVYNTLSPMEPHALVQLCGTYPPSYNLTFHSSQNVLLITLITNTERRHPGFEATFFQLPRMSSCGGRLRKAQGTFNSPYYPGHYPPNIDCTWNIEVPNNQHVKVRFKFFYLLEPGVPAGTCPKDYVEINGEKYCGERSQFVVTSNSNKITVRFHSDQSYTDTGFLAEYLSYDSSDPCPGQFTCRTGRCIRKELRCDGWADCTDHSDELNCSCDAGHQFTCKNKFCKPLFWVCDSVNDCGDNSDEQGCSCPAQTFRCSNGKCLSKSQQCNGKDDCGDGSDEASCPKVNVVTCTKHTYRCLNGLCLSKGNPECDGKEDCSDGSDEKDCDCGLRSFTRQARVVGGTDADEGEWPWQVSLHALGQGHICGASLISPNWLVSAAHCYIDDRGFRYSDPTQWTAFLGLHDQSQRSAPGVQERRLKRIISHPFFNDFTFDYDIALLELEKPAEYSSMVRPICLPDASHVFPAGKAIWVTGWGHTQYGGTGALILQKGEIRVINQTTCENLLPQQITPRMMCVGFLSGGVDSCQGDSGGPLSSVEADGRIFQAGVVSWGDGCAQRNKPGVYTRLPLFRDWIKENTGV
Outline: (§1)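 Recombinant pro-HGF (10 ng) was incubated 1 h with matriptase (1 nM), hepsin (10 nM) or HGFA (5 nM), with or without test compound. Products were immunoblotted with a polyclonal antibody detecting pro-HGF and the alpha and beta chains of active HGF. Active HGF was run as positive control.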

[10] = Tolerability in mice, daily IP for 7 days; format: in vivo
[11] = biological target: hepsin (Homo sapiens, UniProt P05981); assay: Proteolytic processing of recombinant pro-HGF by hepsin; format: biochemical; settings: pro-HGF 10 ng, hepsin 10 nM, one hour
Chain of hepsin (P05981 whole entry): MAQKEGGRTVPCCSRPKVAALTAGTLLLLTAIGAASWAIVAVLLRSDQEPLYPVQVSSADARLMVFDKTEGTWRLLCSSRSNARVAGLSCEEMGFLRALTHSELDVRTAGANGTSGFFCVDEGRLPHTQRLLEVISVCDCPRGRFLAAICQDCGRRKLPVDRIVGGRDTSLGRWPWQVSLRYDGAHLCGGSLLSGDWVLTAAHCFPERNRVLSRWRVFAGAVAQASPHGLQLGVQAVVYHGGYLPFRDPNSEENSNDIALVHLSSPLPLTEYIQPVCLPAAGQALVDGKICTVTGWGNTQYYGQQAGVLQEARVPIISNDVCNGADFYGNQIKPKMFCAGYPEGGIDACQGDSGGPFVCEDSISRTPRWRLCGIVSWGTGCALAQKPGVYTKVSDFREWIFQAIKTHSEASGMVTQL
Outline: as §1

[12] = test system: HCC827 cells; assay: Pro-HGF-mediated wound healing; format: cell-based; settings: HCC827, inhibitor 10 μM, 24 h
Outline: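 HCC827 monolayers were grown to confluence, serum-starved overnight and scratched. Cells were then pre-incubated 30 min with test compound (10 μM) and stimulated with HGF or pro-HGF for 24 h. Plates were stained with crystal violet and wound closure imaged; data average n=3.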

[13] = biological target: T3, HGFA (Homo sapiens, UniProt Q04756); assay: Proteolytic processing of recombinant pro-HGF by HGFA; format: biochemical; settings: pro-HGF 10 ng, HGFA 5 nM, one hour
T3 sequence (Q04756 373-655): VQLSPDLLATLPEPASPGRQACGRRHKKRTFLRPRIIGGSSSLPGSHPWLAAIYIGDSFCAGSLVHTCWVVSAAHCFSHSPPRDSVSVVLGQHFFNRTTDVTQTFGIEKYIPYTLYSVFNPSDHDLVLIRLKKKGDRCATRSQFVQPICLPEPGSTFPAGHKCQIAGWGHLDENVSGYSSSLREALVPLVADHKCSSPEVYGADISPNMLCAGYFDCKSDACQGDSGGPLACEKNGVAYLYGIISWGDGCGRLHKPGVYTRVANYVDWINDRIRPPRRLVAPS
Outline: as §1

[14] = test system: EBC-1 lung cancer cells; assay: Cell viability, pro-HGF-mediated resistance to MET inhibitor JNJ-38877605; format: cell-based; settings: JNJ-38877605 25 nM, pro-HGF 100 ng/ml, inhibitor 1 μM, 48 h
Outline: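 EBC-1 cells pre-incubated 24 h with pro-HGF (100 ng/ml), with or without test compound (1μM), then treated with MET kinase inhibitor JNJ-38877605 (25nM). Viability read by CellTiterGlo after 48 hrs. Means±S.E.M., n=3. One-way ANOVA with Dunnett's multiple comparison test against JNJ plus pro-HGF treated cells.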

[15] = test system: HCC827 lung cancer cells; assay: Cell viability, pro-HGF-mediated resistance to gefitinib; format: cell-based; settings: gefitinib 20 nM, pro-HGF 100 ng/ml, inhibitor 0.1-1 μM, 72 h
Outline: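 HCC827 cells (EGFR exon-19 E746–A750 deletion) were exposed to gefitinib (20 nM), with or without pro-HGF (100 ng/ml), and test compound (0.1–1 μM) as indicated. Viability was read by crystal violet staining after 72 h. Data are means ± S.E.M. of n=3–5, analysed by one-way ANOVA with Dunnett's test against cells given gefitinib plus pro-HGF.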

[16] = read-out: Thrombin IC50, chromogenic substrate S2238

CC(=O)N[C@H]1CCC(=O)NCCCC[C@@H](C(=O)N[C@@H](CCCNC(=N)N)C(=O)c2nc3ccccc3s2)NC(=O)[C@H](CC(C)C)NC1=O [Compound 19, Ac-cyclo(ELK)-R- ketobenzothiazole]
half-life [1]: 2.62 h | half-life [2]: > 4.82 h | duration of compound exposure (detectable compound) in plasma ([3]; IP 20 mg/kg): ≤ 8 h | half-life ([3]; mouse, plasma, ip, 20 mg/kg): < 0.5 h | IC50 [4]: > 20 µM | Mouse PPB (% free) [5]: 6.0 % free | IC50 [6]: > 20 µM

CC1CN(CC2CCN(Cc3ccccc3)CC2)C(=O)N(c2cccc(C(=N)N)c2)C1.O=C(O)C(F)(F)F (stereo not shown) [SRI31215]
HGF-mediated survival of MET-amplified cancer cells upon MET inhibition [7]: inhibited

CC(=O)N[C@H]1CC(=O)NCCCC[C@@H](C(=O)N[C@@H](CCCNC(=N)N)C(=O)c2nc3ccccc3s2)NC(=O)[C@H](CCC(N)=O)NC1=O [Compound 26, Ac-cyclo(DQK)-R- ketobenzothiazole]
IC50 [4, 16]: > 20 µM

CC(=O)N[C@H]1CC(=O)NCCCC[C@@H](C(=O)N[C@@H](CCCNC(=N)N)C(=O)c2nc3ccccc3s2)NC(=O)[C@H]([C@@H](C)O)NC1=O [Compound 27, Ac-cyclo(DTK)-R- ketobenzothiazole]
IC50 [4, 16]: > 20 µM

Cn1cc(-c2ccc3nnc(C(F)(F)c4ccc5ncccc5c4)n3n2)cn1 [JNJ-38877605]
pro-HGF-mediated growth of H596 cells [8]: inhibited the pro-HGF-mediated growth of H596 cells

CC(=O)N[C@H]1CC(=O)NCCCC[C@@H](C(=O)N[C@@H](CCCNC(=N)N)C(=O)c2nc3ccccc3s2)NC(=O)CNC1=O [Compound 22, Ac-cyclo(DGK)-R- ketobenzothiazole]
IC50 [4, 16]: > 20 µM

CC(=O)N[C@H]1CC(=O)NCCCC[C@@H](C(=O)N[C@@H](CCCNC(=N)N)C(=O)c2nc3ccccc3s2)NC(=O)[C@H](CC(C)C)NC1=O [Compound 18, Ac-cyclo(DLK)-R- ketobenzothiazole]
inhibition of pro-HGF activation by matriptase [9]: potently inhibited | tolerated dose [10]: up to 20 mg/kg | inhibition of pro-HGF activation by hepsin [11]: potently inhibited | AUC in mice (in words) ([3]; IP 20 mg/kg): high | duration of compound exposure above IC50s ([3]; IP 20 mg/kg): 24 h | duration of compound exposure (detectable compound) in plasma ([3]; IP 20 mg/kg): > 24 h | pro-HGF-mediated wound closure [12]: significantly inhibited | inhibition of pro-HGF activation by HGFA [13]: did not inhibit | pro-survival activity of pro-HGF in JNJ-38877605-treated EBC-1 cells [14]: blocked the pro-survival activity of pro-HGF | Mouse PPB (% free) [5]: 28.6 % free

CC(=O)N[C@H]1CC(=O)NCCCC[C@@H](C(=O)N[C@@H](CCCNC(=N)N)C(=O)c2nc3ccccc3s2)NC(=O)[C@H](Cc2ccccc2)NC1=O [Compound 29, Ac-cyclo(DFK)-R- ketobenzothiazole]
AUC in mice (in words) ([3]; IP 20 mg/kg): comparable to 18

CC(=O)N[C@H]1CCCCNC(=O)C[C@@H](C(=O)N[C@@H](CCCNC(=N)N)C(=O)c2nc3ccccc3s2)NC(=O)[C@H](CC(C)C)NC1=O [Compound 15, Ac-cyclo(KLD)-R-ketobenzothiazole]
Mouse PPB (% free) [5]: 85.3 % free

CC(=O)N[C@H]1CCCCNC(=O)CC[C@@H](C(=O)N[C@@H](CCCNC(=N)N)C(=O)c2nc3ccccc3s2)NC(=O)[C@H](CC(C)C)NC1=O [Compound 16, Ac-cyclo(KLE)-R-ketobenzothiazole]
duration of compound exposure (detectable compound) in plasma ([3]; IP 20 mg/kg): ≤ 8 h | Mouse PPB (% free) [5]: 18.4 % free

CC(=O)N[C@H]1CC(=O)NCCCC[C@@H](C(=O)N[C@@H](CCCNC(=N)N)C(=O)c2nc3ccccc3s2)NC(=O)[C@H](CC(N)=O)NC1=O [Compound 25, Ac-cyclo(DNK)-R- ketobenzothiazole]
IC50 [4, 16]: > 20 µM

N=C(N)Nc1ccc(C(=O)Oc2ccc3cc(C(=N)N)ccc3c2)cc1 [Nafamostat]
pro-HGF-mediated growth of H596 cells [8]: inhibited the pro-HGF-mediated growth of H596 cells

CC(=O)N[C@H]1CCCCNC(=O)CC[C@@H](C(=O)N[C@@H](CCCNC(=N)N)C(=O)c2nc3ccccc3s2)NC(=O)[C@H](CCCNC(=N)N)NC1=O [Compound 17, Ac-cyclo(KRE)-R- ketobenzothiazole]
Mouse PPB (% free) [5]: 25.9 % free

CC(=O)N[C@H]1CC(=O)NCCCC[C@@H](C(=O)N[C@@H](CCCNC(=N)N)C(=O)c2nc3ccccc3s2)NC(=O)[C@H](Cc2ccc(O)cc2)NC1=O [Compound 30, Ac-cyclo(DYK)-R- ketobenzothiazole]
IC50 [4, 16]: > 20 µM

CC(=O)N[C@@H](CO)C(=O)N[C@@H](CCCCN)C(=O)N[C@@H](CC(C)C)C(=O)N[C@@H](CCCNC(=N)N)C(=O)c1nc2ccc(C(=O)N[C@H](C(N)=O)C(C)C)cc2s1 [Compound 31] (Ac-SKL[X1]V-NH2)
inhibition of pro-HGF activation by matriptase [9]: potently inhibited | inhibition of pro-HGF activation by hepsin [11]: potently inhibited | pro-HGF-mediated wound closure [12]: significantly inhibited | inhibition of pro-HGF activation by HGFA [13]: potently inhibited | pro-survival activity of pro-HGF in JNJ-38877605-treated EBC-1 cells [14]: blocked the pro-survival activity of pro-HGF | Mouse PPB (% free) [5]: 16.7 % free | pro-HGF-mediated growth of H596 cells [8]: blocked the growth-promoting activity of pro-HGF | pro-survival effect of pro-HGF in gefitinib-treated HCC827 cells [15]: blocked the pro-survival effects of pro-HGF

CC(=O)N[C@H]1CC(=O)NCCCC[C@@H](C(=O)N[C@@H](CCCNC(=N)N)C(=O)c2nc3ccccc3s2)NC(=O)[C@H](C(C)C)NC1=O [Compound 24, Ac-cyclo(DVK)-R- ketobenzothiazole]
IC50 [4, 16]: > 20 µM

CC(=O)N[C@H]1CC(=O)NCCCC[C@@H](C(=O)N[C@@H](CCCNC(=N)N)C(=O)c2nc3ccccc3s2)NC(=O)[C@H](C)NC1=O [Compound 23, Ac-cyclo(DAK)-R- ketobenzothiazole]
IC50 [4, 16]: > 20 µM
